Laboratory results: ChEMBL document CHEMBL1255409, “In vitro activity of ceftaroline against 623 diverse strains of anaerobic bacteria” (2010)
In brackets after ≈: the same amount, converted by molar mass.

Assays:
Clostridium hathewayi = experiment: Antimicrobial activity against Clostridium hathewayi under anaerobic conditions after 44 hrs by CLSI-M11-47 protocol based agar dilution method; format: functional; details: Hungatella hathewayi
Procedure, shortened: (§1)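 Reference agar dilution per CLSI M11-A7 with plates made on test day. Clinical isolates were stored at −70°C in 20% skim milk, subcultured twice, and 48-h cell paste was suspended in brucella broth to 0.5 McFarland. About 10^5 CFU/spot was applied with a Steers replicator. Plates were incubated 44 h at 37°C anaerobically. MIC was the lowest concentration giving complete inhibition or marked growth reduction versus the drug-free control.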

Eubacterium contortum = experiment: Antimicrobial activity against Eubacterium contortum under anaerobic conditions after 44 hrs by CLSI-M11-47 protocol based agar dilution method; format: functional; details: Faecalicatena contorta; procedure, shortened: as §1
Clostridioides difficile = experiment: Antimicrobial activity against Clostridium difficile under anaerobic conditions after 44 hrs by CLSI-M11-47 protocol based agar dilution method; format: functional; procedure, shortened: as §1
Prevotella bergensis = experiment: Antimicrobial activity against Prevotella bergensis under anaerobic conditions after 44 hrs by CLSI-M11-47 protocol based agar dilution method; format: functional; details: Hallella bergensis
Procedure, shortened: (§2)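 Clinical isolates were stored at −70°C in 20% skim milk and identified phenotypically or by partial 16S rRNA sequencing. Each strain was subcultured twice from frozen stock. Cell paste from 48-h cultures was suspended in brucella broth to a 0.5 McFarland standard. About 10^5 CFU per spot were applied by Steers replicator to agar dilution plates prepared on the day of testing. Plates were incubated 44 h at 37°C in an anaerobic chamber. MIC was taken as the lowest concentration giving complete inhibition or marked reduction of growth versus the drug-free control.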

Actinomyces israelii = experiment: Antimicrobial activity against Actinomyces israelii under anaerobic conditions after 44 hrs by CLSI-M11-47 protocol based agar dilution method; format: functional; procedure, shortened: as §1
Prevotella oris = experiment: Antimicrobial activity against Prevotella oris under anaerobic conditions after 44 hrs by CLSI-M11-47 protocol based agar dilution method; format: functional; details: Segatella oris; procedure, shortened: as §2
Slackia exigua = experiment: Antimicrobial activity against Slackia exigua under anaerobic conditions after 44 hrs by CLSI-M11-47 protocol based agar dilution method; format: functional; procedure, shortened: as §2
[1] = system: Clostridium paraputrificum; experiment: Antimicrobial activity against Clostridium paraputrificum under anaerobic conditions after 44 hrs by CLSI-M11-47 protocol based agar dilution method; format: functional; procedure, shortened: as §1
Veillonella = experiment: Antimicrobial activity against Veillonella spp. under anaerobic conditions after 44 hrs by CLSI-M11-47 protocol based agar dilution method; format: functional; procedure, shortened: as §2
Eubacterium cylindroides = experiment: Antimicrobial activity against Eubacterium cylindroides under anaerobic conditions after 44 hrs by CLSI-M11-47 protocol based agar dilution method; format: functional; details: Faecalitalea cylindroides; procedure, shortened: as §1
Lacrimispora sphenoides = experiment: Antimicrobial activity against Clostridium sphenoides under anaerobic conditions after 44 hrs by CLSI-M11-47 protocol based agar dilution method; format: functional; procedure, shortened: as §1
Finegoldia magna = experiment: Antimicrobial activity against Finegoldia magna under anaerobic conditions after 44 hrs by CLSI-M11-47 protocol based agar dilution method; format: functional; procedure, shortened: as §1
Bacteroides fragilis = experiment: Antimicrobial activity against Bacteroides fragilis spp. under anaerobic conditions after 44 hrs by CLSI-M11-47 protocol based agar dilution method; format: functional; procedure, shortened: as §1
[2] = system: Actinomyces neuii subsp. anitratus; experiment: Antimicrobial activity against Actinomyces neuii subsp. anitratus under anaerobic conditions after 44 hrs by CLSI-M11-47 protocol based agar dilution method; format: functional, Winkia neuii subsp. anitrata; details: Winkia neuii; procedure, shortened: as §1
Atopobium parvulum = experiment: Antimicrobial activity against Atopobium parvulum under anaerobic conditions after 44 hrs by CLSI-M11-47 protocol based agar dilution method; format: functional; details: Lancefieldella parvula; procedure, shortened: as §1
Propionibacterium avidum = experiment: Antimicrobial activity against Propionibacterium avidum under anaerobic conditions after 44 hrs by CLSI-M11-47 protocol based agar dilution method; format: functional; details: Cutibacterium avidum; procedure, shortened: as §2
Fusobacterium nucleatum = experiment: Antimicrobial activity against Fusobacterium nucleatum under anaerobic conditions after 44 hrs by CLSI-M11-47 protocol based agar dilution method; format: functional; procedure, shortened: as §2
Mogibacterium timidum = experiment: Antimicrobial activity against Mogibacterium timidum under anaerobic conditions after 44 hrs by CLSI-M11-47 protocol based agar dilution method; format: functional; procedure, shortened: as §2
Anaerococcus vaginalis = experiment: Antimicrobial activity against Anaerococcus vaginalis under anaerobic conditions after 44 hrs by CLSI-M11-47 protocol based agar dilution method; format: functional; procedure, shortened: as §1
Prevotella buccae = experiment: Antimicrobial activity against Prevotella buccae under anaerobic conditions after 44 hrs by CLSI-M11-47 protocol based agar dilution method; format: functional; details: Segatella buccae; procedure, shortened: as §2
Eubacterium limosum = experiment: Antimicrobial activity against Eubacterium limosum under anaerobic conditions after 44 hrs by CLSI-M11-47 protocol based agar dilution method; format: functional; procedure, shortened: as §1
[Clostridium] innocuum = Antimicrobial activity against Clostridium […] under anaerobic conditions after 44 hrs by CLSI-M11-47 protocol based agar dilution method; format: functional; procedure, shortened: as §1
Schaalia odontolytica = experiment: Antimicrobial activity against Actinomyces odontolyticus under anaerobic conditions after 44 hrs by CLSI-M11-47 protocol based agar dilution method; format: functional; procedure, shortened: as §1
Eggerthella lenta = experiment: Antimicrobial activity against Eggerthella lenta under anaerobic conditions after 44 hrs by CLSI-M11-47 protocol based agar dilution method; format: functional; procedure, shortened: as §1
Thomasclavelia ramosa = experiment: Antimicrobial activity against Clostridium ramosum under anaerobic conditions after 44 hrs by CLSI-M11-47 protocol based agar dilution method; format: functional; procedure, shortened: as §1
Peptoniphilus lacrimalis = experiment: Antimicrobial activity against Peptoniphilus lacrimalis under anaerobic conditions after 44 hrs by CLSI-M11-47 protocol based agar dilution method; format: functional; procedure, shortened: as §2
Eubacterium saburreum = experiment: Antimicrobial activity against Eubacterium saburreum under anaerobic conditions after 44 hrs by CLSI-M11-47 protocol based agar dilution method; format: functional; details: Lachnoanaerobaculum saburreum; procedure, shortened: as §1
Clostridium glycolicum = experiment: Antimicrobial activity against Clostridium glycolicum under anaerobic conditions after 44 hrs by CLSI-M11-47 protocol based agar dilution method; format: functional; details: Terrisporobacter glycolicus; procedure, shortened: as §1
Anaerococcus murdochii = experiment: Antimicrobial activity against Anaerococcus murdochii under anaerobic conditions after 44 hrs by CLSI-M11-47 protocol based agar dilution method; format: functional; procedure, shortened: as §1
Schaalia meyeri = experiment: Antimicrobial activity against Actinomyces meyeri under anaerobic conditions after 44 hrs by CLSI-M11-47 protocol based agar dilution method; format: functional; procedure, shortened: as §1
Anaerococcus = experiment: Antimicrobial activity against Anaerococcus sp. under anaerobic conditions after 44 hrs by CLSI-M11-47 protocol based agar dilution method; format: functional; procedure, shortened: as §1
Prevotella intermedia = experiment: Antimicrobial activity against Prevotella intermedia under anaerobic conditions after 44 hrs by CLSI-M11-47 protocol based agar dilution method; format: functional; procedure, shortened: as §2

## CCO/N=C(\C(=O)N[C@@H]1C(=O)N2C(C(=O)[O-])=C(Sc3nc(-c4cc[n+](C)cc4)cs3)CS[C@H]12)c1nsc(NP(=O)(O)O)n1 [CEFTAROLINE FOSAMIL]
Clostridium hathewayi
  MIC50: 1 µg/mL (≈ 1.46 µM)
  MIC90: 2 µg/mL (≈ 2.92 µM)
Eubacterium contortum
  MIC50: 0.125 µg/mL (≈ 0.183 µM)
  MIC90: 0.25 µg/mL (≈ 0.365 µM)
Clostridioides difficile
  MIC50: 0.5 µg/mL (≈ 0.73 µM)
  MIC90: 16 µg/mL (≈ 23.4 µM)
Prevotella bergensis
  MIC50: 2 µg/mL (≈ 2.92 µM)
  MIC90: 32 µg/mL (≈ 46.7 µM)
Actinomyces israelii
  MIC50: 0.015 µg/mL (≈ 0.0219 µM)
  MIC90: 0.25 µg/mL (≈ 0.365 µM)
Prevotella oris
  MIC50: 2 µg/mL (≈ 2.92 µM)
  MIC90: 32 µg/mL (≈ 46.7 µM)
Slackia exigua
  MIC50: 0.125 µg/mL (≈ 0.183 µM)
  MIC90: 0.25 µg/mL (≈ 0.365 µM)
[1]
  MIC50: 0.5 µg/mL (≈ 0.73 µM)
  MIC90: 16 µg/mL (≈ 23.4 µM)
Veillonella
  MIC50: 0.125 µg/mL (≈ 0.183 µM)
  MIC90: 0.5 µg/mL (≈ 0.73 µM)
Eubacterium cylindroides
  MIC50: 0.125 µg/mL (≈ 0.183 µM)
  MIC90: 0.25 µg/mL (≈ 0.365 µM)
Lacrimispora sphenoides
  MIC50: 0.5 µg/mL (≈ 0.73 µM)
  MIC90: 16 µg/mL (≈ 23.4 µM)
Finegoldia magna
  MIC50: 0.25 µg/mL (≈ 0.365 µM)
  MIC90: 0.5 µg/mL (≈ 0.73 µM)
Bacteroides fragilis
  MIC50: 64 µg/mL (≈ 93.5 µM)
  MIC90: > 64 µg/mL
[2]
  MIC50: 0.015 µg/mL (≈ 0.0219 µM)
  MIC90: 0.25 µg/mL (≈ 0.365 µM)
Atopobium parvulum
  MIC50: 0.125 µg/mL (≈ 0.183 µM)
  MIC90: 0.25 µg/mL (≈ 0.365 µM)
Propionibacterium avidum
  MIC50: 0.25 µg/mL (≈ 0.365 µM)
  MIC90: 0.25 µg/mL (≈ 0.365 µM)
Fusobacterium nucleatum
  MIC50: ≤ 0.08 µg/mL
  MIC90: 0.125 µg/mL (≈ 0.183 µM)
Mogibacterium timidum
  MIC50: 0.125 µg/mL (≈ 0.183 µM)
  MIC90: 0.25 µg/mL (≈ 0.365 µM)
Anaerococcus vaginalis
  MIC50: 0.06 µg/mL (≈ 0.0876 µM)
  MIC90: 1 µg/mL (≈ 1.46 µM)
Prevotella buccae
  MIC50: 0.5 µg/mL (≈ 0.73 µM)
  MIC90: 64 µg/mL (≈ 93.5 µM)
Eubacterium limosum
  MIC50: 0.125 µg/mL (≈ 0.183 µM)
  MIC90: 0.25 µg/mL (≈ 0.365 µM)
[Clostridium] innocuum
  MIC50: 1 µg/mL (≈ 1.46 µM)
  MIC90: 2 µg/mL (≈ 2.92 µM)
Schaalia odontolytica
  MIC50: 0.015 µg/mL (≈ 0.0219 µM)
  MIC90: 0.25 µg/mL (≈ 0.365 µM)
Eggerthella lenta
  MIC50: 8 µg/mL (≈ 11.7 µM)
  MIC90: 16 µg/mL (≈ 23.4 µM)
Thomasclavelia ramosa
  MIC50: 1 µg/mL (≈ 1.46 µM)
  MIC90: 1 µg/mL (≈ 1.46 µM)
Peptoniphilus lacrimalis
  MIC50: 0.06 µg/mL (≈ 0.0876 µM)
  MIC90: 1 µg/mL (≈ 1.46 µM)
Eubacterium saburreum
  MIC50: 0.125 µg/mL (≈ 0.183 µM)
  MIC90: 0.25 µg/mL (≈ 0.365 µM)
Clostridium glycolicum
  MIC50: 0.5 µg/mL (≈ 0.73 µM)
  MIC90: 16 µg/mL (≈ 23.4 µM)
Anaerococcus murdochii
  MIC50: 0.06 µg/mL (≈ 0.0876 µM)
  MIC90: 1 µg/mL (≈ 1.46 µM)
Schaalia meyeri
  MIC50: 0.015 µg/mL (≈ 0.0219 µM)
  MIC90: 0.25 µg/mL (≈ 0.365 µM)
Anaerococcus
  MIC50: 0.06 µg/mL (≈ 0.0876 µM)
  MIC90: 1 µg/mL (≈ 1.46 µM)
Prevotella intermedia
  MIC50: 1 µg/mL (≈ 1.46 µM)
  MIC90: 16 µg/mL (≈ 23.4 µM)
